Out of some 240,000 compounds screened, about 950 (0.4%) were called active.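 The calls were made as follows: active = lipid droplet intensity inhibited by at least 50%, with more than 500 cells counted; inconclusive = wells with under 300 cells, treated as cytotoxic; inactive = the rest.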 What follows is part of a selection rich in actives, with near analogues and random picks from the rest.
Assay: oleate-induced lipid droplet accumulation in AML12 cells – imaging, high-throughput imaging, BODIPY stain, primary screen (AID 1656);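 as to cell count: cells counted across two imaged fields per well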
Conditions: AML12 mouse hepatocytes, oleate lipid droplets, at 6.5 µM; cell count: measured here: cell count, cytotoxicity flag; inhibition: stronger effect = higher value
Procedure, shortened: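 System: AML12 hepatocytes (mouse). Probe or stimulus: oleic acid at 100 µM to induce lipid droplet formation. Times: overnight treatment with compound plus oleate. Detection: Image-based BODIPY and DAPI two-channel analysis. Evaluation: percent inhibition of filter-corrected integrated lipid droplet intensity per well.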

Compound | cell count | inhibition
C/C(=N\NC(=O)COc1ccc(C)cc1[N+](=O)[O-])c1ccc2c(c1)OCCO2 | 706 cells | -6.5% (inactive)
CCn1cc(CN2CCN(CC(C)(C)C)C(CCO)C2)c2ccccc21 (stereo not given) | 814 cells | 5.1% (inactive)
COc1ccc(CCNC(=O)CCc2cn(C)c3ccccc23)c(OC)c1 | 811 cells | 15.9% (inactive)
O=C(c1ccccc1)N1N=C(c2ccccc2O)CC1c1ccc(Br)cc1 (stereo not given) | 868 cells | 1.5% (inactive)
Cc1cc(CN(C)C(=O)c2cc(COc3ccc(C)c(C)c3)on2)n[nH]1 | 697 cells | -6.7% (inactive)
O=C1Nc2ccc(Br)cc2/C1=N/N=C/C1=C(N2CCOCC2)C(=C\c2ccccc2)/CC1 | 750 cells | 55.6% (active)
Cc1ccc(NC(=O)CN2CCc3ccccc3C2)cc1 | 793 cells | 7.1% (inactive)
CCn1cc(S(=O)(=O)c2cccc(C)c2)c(=O)c2cc(F)c(N3CCN(C)CC3)cc21 | 738 cells | 7.2% (inactive)
O=C(CN1CCc2cc3c(cc2C1)OCCCO3)Nc1ccccc1 | 784 cells | 77.1% (active)
Cc1ccc(O)c(/C=N/NC(=O)COc2ccc3c(C)cc(=O)oc3c2)c1 | 786 cells | -1.7% (inactive)
Cc1c2cnn(CC(=O)NCc3ccccn3)c(=O)c2c(C)n1Cc1ccc(Cl)cc1 | 683 cells | -9.1% (inactive)
COc1ccc(CN(CC(=O)NC2CCCC2)C(=O)CCC(=O)Nc2cc(C)on2)cc1 | 702 cells | -31.7% (inactive)
COc1cccc(OCC(O)CNC(=O)c2oc3c(C)c(C)ccc3c2C)c1 (stereo not given) | 871 cells | -0.2% (inactive)
O=[N+]([O-])c1ccccc1N/N=C1\CCc2ccccc21 | 658 cells | 60.3% (active)
Cc1cccc2c1cnn2C(=O)CCC(=O)NC1CCCCC1 | 740 cells | -7.9% (inactive)
CC1CCN(c2nc3c(c(=O)[nH]c(=O)n3C)n2CCCc2ccccc2)CC1 | 572 cells | -14.6% (inactive)
CC(=O)N1CCN(c2ccccc2NC(=S)NC(=O)c2cc3ccccc3o2)CC1 | 682 cells | 29.4% (inactive)
COc1ccc(OC)c(CNC(=O)CCc2nc(-c3cccs3)no2)c1 | 746 cells | -2% (inactive)
CC(C)=CCCC(C)CN1CCC(n2nccc2NC(=O)c2ccccc2)CC1 (stereo not given) | 722 cells | 2.9% (inactive)
Cc1c(C(=O)NCc2ccccc2)cnn1-c1ccccc1 | 684 cells | 56.3% (active)

Compound | cell count | inhibition
N#C/C(=C/c1ccc(N2CCOCC2)o1)C(=O)N1CCOCC1 | 636 cells | -9.6% (inactive)
COc1ccc(C(CNC(=O)COc2ccccc2OC)N2CCCCC2)cc1 (stereo not given) | 697 cells | -15% (inactive)
CN(C)c1ccc(Nc2c3c4c(cccc4n(C)c2=O)C(=O)c2ccccc2-3)cc1 | 681 cells | 75.9% (active)
CCCN(CCC)c1ccc(C(O)c2nnc(-c3ccccc3)o2)cc1 (stereo not given) | 691 cells | 69.3% (active)
COc1ccc(C)cc1Nc1n[n+](-c2ccccc2)c(-c2cccc(Cl)c2Cl)s1 | 778 cells | -4.7% (inactive)
CCC(C)(C)NC(=O)C(c1ccc(OC)cc1)N(C(=O)CCC(=O)Nc1cc(C)on1)c1ccc(OC)cc1OC (stereo not given) | 774 cells | 2.5% (inactive)
COc1ccccc1CNC(=O)[C@@H]1CCCN1C(=O)[C@@H]1Cc2ccccc2CN1C(=O)OC(C)(C)C | 737 cells | -4.8% (inactive)
Cc1ccccc1NC(=O)CSc1ccc2nnc(-c3ccccn3)n2n1 | 640 cells | 22.7% (inactive)
CS(=O)(=O)N(CC(=O)N1CCOCC1)c1cccc(Cl)c1Cl | 792 cells | -9.9% (inactive)
CC1CCN(CCCNC(=O)CN2C(=O)CSc3ccc(S(=O)(=O)N4CCCCC4)cc32)CC1 | 719 cells | 8% (inactive)
CCC(C)[C@H](NC(=O)N1CCn2c1nc1ccccc12)C(=O)NCc1ccc(OC)cc1 (stereo not given in full) | 712 cells | 28% (inactive)
CCN(C(=O)COc1ccc(C(=O)c2ccccc2)cc1)c1ccccc1 | 592 cells | -18.3% (inactive)
COc1ccc(/C=C2\SC(=S)N(CCCC(=O)NC3CCCC3)C2=O)cc1OC | 711 cells | -15.3% (inactive)
CCN1C(=O)/C(=C2/Sc3ccccc3N2CCCS(=O)(=O)O)SC1=S | 691 cells | -5.7% (inactive)
CCOc1ccccc1-c1cc(C(=O)N/N=C(\C)c2cccnc2)c2ccccc2n1 | 660 cells | -32% (inactive)
Cc1nn(C(C)C(=O)NCCC2=CCCCC2)c(=O)c2nn(-c3ccccc3)c(C)c12 (stereo not given) | 685 cells | -3.8% (inactive)
O=C1CCC(C(=O)N2CCN(c3ccccc3Cl)CC2)CN1CC1CCCCC1 (stereo not given) | 746 cells | 0% (inactive)
Cc1c(C(=O)N(Cc2ccccc2)Cc2cccnc2)cnn1-c1ccc(F)cc1 | 648 cells | -6% (inactive)
O=C(Cn1cnc2cc([N+](=O)[O-])ccc2c1=O)NC(=O)NCc1ccccc1 | 618 cells | -1% (inactive)
CN1CCN(CCNC(=O)Nc2ccccc2[N+](=O)[O-])CC1 | 440 cells | 10.2% (inactive)

Reference: PubChem BioAssay AID1656 (Sanford-Burnham Center for Chemical Genomics, 2009)
